We go through 6 compounds from ChEMBL document CHEMBL4257586, “Polyheteroaryl Oxazole/Pyridine-Based Compounds Selected in Vitro as G-Quadruplex Ligands Inhibit Rock Kinase and Exhibit Antiproliferative Activity” (J Med Chem, 2018).

Molecules are shown by their SMILES. Several values for one entry are separate records, joined by “and”; a condition that tells them apart may be missing. Equal entries are not always repeated. Activity calls are given as the source filed them. No cut-off for these calls is given here.

Holding throughout (type): nucleic-acid assay
In one test the test system is dsDNA. Kind of test: Binding affinity to duplex 26 DNA (unknown origin) assessed as change in melting temperature at 1 uM by FRET.
Test [1] has as its system Quadruplex DNA. Kind of test: Binding affinity to 6-FAM labeled human telomeric F21T G-quadruplex DNA assessed as change in melting temperature at 1 uM in K+ rich buffer (10 mM KCl, 90 mM LiCl, 10 mM Li cacodylate) by FRET assay. The method, boiled down: (§1)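 FRET melting in duplicate. Dual-labelled oligo (6-FAM/TAMRA) at 0.2 μM with ligand at 1 μM, in 10 mM Li cacodylate pH 7.2. Buffer was 10 mM KCl + 90 mM LiCl for F21T and 1 mM KCl + 99 mM LiCl for FMycT. Sample annealed 90 °C 5 min, cooled to 4 °C overnight. Equilibrated 5 min at 25 °C, then ramped 0.5 °C/min to 95 °C. FAM read 492/516 nm, normalized; Tm taken at the fitted inflection point.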

In test [2] the test system is Quadruplex DNA. Nature of the test: Binding affinity to 6-FAM labeled human proto-oncogene sequence FMycT G-quadruplex DNA assessed as change in melting temperature at 1 uM in presence of K+ buffer (1 mM KCl, 99 mM LiCl, 10 mM Li cacodylate) by FRET assay. The procedure, abridged: as §1

Usually ΔTm stands for the shift of the melting midpoint relative to a reference.

As to `c1ccc(-c2ncc(-c3cccc(-c4cnc(-c5ccccn5)o4)n3)o2)nc1`, the outcome in the test with dsDNA was inactive.

On to `CN(C)CCOc1cc(-c2cnc(-c3cccc(-c4cnco4)n3)o2)nc(-c2cnc(-c3cccc(-c4cnco4)n3)o2)c1`, for which the ΔTm in the test with Quadruplex DNA [1] was in the range of 5 to 7 °C; in the test on Quadruplex DNA [2] it was 2.5 to 4.3 °C. Moreover, the outcome with dsDNA was inactive.

Regarding `c1cc(-c2cnc(-c3cccc(-c4cnco4)n3)o2)nc(-c2cnc(-c3cccc(-c4cnco4)n3)o2)c1`, the results for the ΔTm in the test on Quadruplex DNA [1] and in the test with Quadruplex DNA [2] were 5 to 7 °C and 2.5 to 4.3 °C, respectively. Further, in the test with dsDNA, the outcome was inactive.

In the case of `c1cc(-c2cnco2)nc(-c2ncc(-c3cc(OCCN4CCCCC4)cc(-c4cnc(-c5cccc(-c6cnco6)n5)o4)n3)o2)c1`, the results for the ΔTm with Quadruplex DNA [1] and in the test with Quadruplex DNA [2] were 5 to 7 °C and 2.5 to 4.3 °C, respectively. The outcome with dsDNA was inactive.

In the case of `c1ccc(-c2cnc(-c3cccc(-c4ncc(-c5ccccn5)o4)n3)o2)nc1`, the ΔTm with Quadruplex DNA [1] was 5.3 °C; in the test with Quadruplex DNA [2], 1.8 to 2.9 °C. Besides, in the test on dsDNA, the result was inactive.

Take `CN(C)CCOc1cc(-c2ncc(-c3ccccn3)o2)nc(-c2ncc(-c3ccccn3)o2)c1`: the ΔTm with Quadruplex DNA [1] is 11.6 °C and 11 °C; in the test with Quadruplex DNA [2] it was 1.8 to 2.9 °C. Also, in the test on dsDNA, the result was inactive.
